In general, MIC refers to the lowest concentration found to suppress growth.

In brackets after ≈: the same amount, converted by molar mass.

In one data set the test system is Staphylococcus aureus. The data set can be described thus: Antibacterial activity against methicillin-resistant Staphylococcus aureus isolate 11 incubated overnight by agar dilution method. The class given is functional.
Conditions: not given
In a few lines: (§1)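 MIC by agar dilution. Strains were grown overnight in LB broth and diluted, then about 10^4 CFU (2 μL spots) were spotted onto LB agar plates containing test compound at 0.5 to 8 μg mL−1 agar. Plates were incubated overnight at 37 °C and inspected for growth. Clinical MSSA and MRSA isolates came from local hospitals.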
In general terms: In agar dilution the substance is mixed into plates at graded concentrations.
As for `C[C@]12C[C@]34C[C@@H]1C[C@H](O2)[C@H]3[C@](C)(CCC(=O)Nc1c(O)ccc(C(=O)O)c1O)C(=O)C[C@@H]4SC(=O)c1ccccc1`, it took 2 µg/mL (≈ 3.45 µM) to inhibit growth (MIC).

Turning to `CCS[C@H]1CC(=O)[C@@](C)(CCC(=O)Nc2c(O)ccc(C(=O)O)c2O)[C@@H]2[C@@H]3C[C@H]4C[C@]12C[C@]4(C)O3`, the minimal inhibitory concentration (MIC) was 1 µg/mL (≈ 1.99 µM).

`C[C@]12C[C@]34C[C@@H]1C[C@H](O2)[C@H]3[C@](C)(CCC(=O)Nc1c(O)ccc(C(=O)O)c1O)C(=O)C[C@@H]4SC(=O)Cc1ccc(F)cc1` returned an MIC of 4 µg/mL (≈ 6.54 µM).

A further data set concerns Staphylococcus aureus. The data set can be described thus: Antibacterial activity against methicillin-resistant Staphylococcus aureus isolate 10 incubated overnight by agar dilution method. The class given is functional.
Conditions: not given
The essentials:
as §1
Turning to `C[C@]12C[C@]34C[C@@H]1C[C@H](O2)[C@H]3[C@](C)(CCC(=O)Nc1c(O)ccc(C(=O)O)c1O)C(=O)C[C@@H]4SC(=O)c1ccccc1`, the MIC worked out at 1 µg/mL (≈ 1.73 µM).

Regarding `CCS[C@H]1CC(=O)[C@@](C)(CCC(=O)Nc2c(O)ccc(C(=O)O)c2O)[C@@H]2[C@@H]3C[C@H]4C[C@]12C[C@]4(C)O3`, the MIC is 1 µg/mL (≈ 1.99 µM).

`C[C@]12C[C@]34C[C@@H]1C[C@H](O2)[C@H]3[C@](C)(CCC(=O)Nc1c(O)ccc(C(=O)O)c1O)C(=O)C[C@@H]4SC(=O)Cc1ccc(F)cc1` had an MIC of 2 µg/mL (≈ 3.27 µM).

The subject of a further data set is Staphylococcus aureus. The data set can be described thus: Antibacterial activity against methicillin-resistant Staphylococcus aureus isolate 5 incubated overnight by agar dilution method. The class given is functional.
Conditions: not given
In a few lines: as §1
`C[C@]12C[C@]34C[C@@H]1C[C@H](O2)[C@H]3[C@](C)(CCC(=O)Nc1c(O)ccc(C(=O)O)c1O)C(=O)C[C@@H]4SC(=O)c1ccccc1`: the MIC worked out at 2 µg/mL (≈ 3.45 µM).

`CCS[C@H]1CC(=O)[C@@](C)(CCC(=O)Nc2c(O)ccc(C(=O)O)c2O)[C@@H]2[C@@H]3C[C@H]4C[C@]12C[C@]4(C)O3` yielded an MIC of 1 µg/mL (≈ 1.99 µM).

Take `C[C@]12C[C@]34C[C@@H]1C[C@H](O2)[C@H]3[C@](C)(CCC(=O)Nc1c(O)ccc(C(=O)O)c1O)C(=O)C[C@@H]4SC(=O)Cc1ccc(F)cc1`: the minimal inhibitory concentration (MIC) stood at 2 µg/mL (≈ 3.27 µM).

The test system of a further data set is Staphylococcus aureus. The data set can be described thus: Antibacterial activity against methicillin-resistant Staphylococcus aureus isolate 9 incubated overnight by agar dilution method.
Conditions: not given
The class given is functional. The essentials:
as §1
Molecule `C[C@]12C[C@]34C[C@@H]1C[C@H](O2)[C@H]3[C@](C)(CCC(=O)Nc1c(O)ccc(C(=O)O)c1O)C(=O)C[C@@H]4SC(=O)c1ccccc1` returned an MIC of 1 µg/mL (≈ 1.73 µM).

Consider `CCS[C@H]1CC(=O)[C@@](C)(CCC(=O)Nc2c(O)ccc(C(=O)O)c2O)[C@@H]2[C@@H]3C[C@H]4C[C@]12C[C@]4(C)O3`, for which the MIC was found to be 1 µg/mL (≈ 1.99 µM).

For `C[C@]12C[C@]34C[C@@H]1C[C@H](O2)[C@H]3[C@](C)(CCC(=O)Nc1c(O)ccc(C(=O)O)c1O)C(=O)C[C@@H]4SC(=O)Cc1ccc(F)cc1`, the MIC came out at 2 µg/mL (≈ 3.27 µM).

System in another data set: not listed separately
The data set can be described thus: Stability of the compound in PBS at pH 5.8 at 0.1 mg/ml after 16 hrs by HPLC analysis. The class given is physicochemical. Conditions: buffer, pH 5.8, 16 h. In a few lines:
(§2)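 Compound at 0.1 mg mL−1 dissolved in 1 mM PBS at the stated pH. Held at 37 °C for 16 h. Remaining compound and retro-Michael reversion products analysed by HPLC.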
As for `C[C@]12C[C@]34C[C@@H]1C[C@H](O2)[C@H]3[C@](C)(CCC(=O)Nc1c(O)ccc(C(=O)O)c1O)C(=O)C[C@@H]4SC(=O)c1ccccc1`, the Stability result is “Stable”.

As to `CCS[C@H]1CC(=O)[C@@](C)(CCC(=O)Nc2c(O)ccc(C(=O)O)c2O)[C@@H]2[C@@H]3C[C@H]4C[C@]12C[C@]4(C)O3`, the Stability result is given as “Stable”.

In another data set the test system is Staphylococcus aureus. The data set can be described thus: Antibacterial activity against methicillin-sensitive Staphylococcus aureus isolate 2 incubated overnight by agar dilution method. The class given is functional.
Conditions: not given
In a few lines: as §1
Consider `C[C@]12C[C@]34C[C@@H]1C[C@H](O2)[C@H]3[C@](C)(CCC(=O)Nc1c(O)ccc(C(=O)O)c1O)C(=O)C[C@@H]4SC(=O)c1ccccc1`, for which the lowest concentration to inhibit growth (MIC) was 1 µg/mL (≈ 1.73 µM).

`CCS[C@H]1CC(=O)[C@@](C)(CCC(=O)Nc2c(O)ccc(C(=O)O)c2O)[C@@H]2[C@@H]3C[C@H]4C[C@]12C[C@]4(C)O3` came in with an MIC of 0.5 µg/mL (≈ 0.993 µM).

`C[C@]12C[C@]34C[C@@H]1C[C@H](O2)[C@H]3[C@](C)(CCC(=O)Nc1c(O)ccc(C(=O)O)c1O)C(=O)C[C@@H]4SC(=O)Cc1ccc(F)cc1` gave a minimum inhibitory concentration (MIC) of 1 µg/mL (≈ 1.63 µM).

Another data set relates to Staphylococcus aureus. The data set can be described thus: Antibacterial activity against methicillin-sensitive Staphylococcus aureus isolate 3 incubated overnight by agar dilution method.
Conditions: not given
The class given is functional. In a few lines:
as §1
As for `C[C@]12C[C@]34C[C@@H]1C[C@H](O2)[C@H]3[C@](C)(CCC(=O)Nc1c(O)ccc(C(=O)O)c1O)C(=O)C[C@@H]4SC(=O)c1ccccc1`, the lowest concentration to inhibit growth (MIC) was 1 µg/mL (≈ 1.73 µM).

Take `CCS[C@H]1CC(=O)[C@@](C)(CCC(=O)Nc2c(O)ccc(C(=O)O)c2O)[C@@H]2[C@@H]3C[C@H]4C[C@]12C[C@]4(C)O3`: 1 µg/mL (≈ 1.99 µM) was the least that counted as inhibitory (MIC).

Consider `C[C@]12C[C@]34C[C@@H]1C[C@H](O2)[C@H]3[C@](C)(CCC(=O)Nc1c(O)ccc(C(=O)O)c1O)C(=O)C[C@@H]4SC(=O)Cc1ccc(F)cc1`, for which 2 µg/mL (≈ 3.27 µM) was the least that counted as inhibitory (MIC).

The next data set relates to Staphylococcus aureus. The data set can be described thus: Antibacterial activity against Staphylococcus aureus ATCC 29213 incubated overnight by agar dilution method.
Conditions: not given
The class given is functional. The essentials: as §1
For the molecule `C[C@]12C[C@]34C[C@@H]1C[C@H](O2)[C@H]3[C@](C)(CCC(=O)Nc1c(O)ccc(C(=O)O)c1O)C(=O)C[C@@H]4SC(=O)c1ccccc1`, the minimal inhibitory concentration (MIC) came to 1 µg/mL (≈ 1.73 µM).

Regarding `CCS[C@H]1CC(=O)[C@@](C)(CCC(=O)Nc2c(O)ccc(C(=O)O)c2O)[C@@H]2[C@@H]3C[C@H]4C[C@]12C[C@]4(C)O3`, the lowest concentration to inhibit growth (MIC) was 0.5 µg/mL (≈ 0.993 µM).

As to `C[C@]12C[C@]34C[C@@H]1C[C@H](O2)[C@H]3[C@](C)(CCC(=O)Nc1c(O)ccc(C(=O)O)c1O)C(=O)C[C@@H]4SC(=O)Cc1ccc(F)cc1`, the MIC came out at 2 µg/mL (≈ 3.27 µM).

For the next data set, the system named is Staphylococcus aureus. The data set can be described thus: Antibacterial activity against methicillin-sensitive Staphylococcus aureus isolate 4 incubated overnight by agar dilution method. The class given is functional.
Conditions: not given
The essentials: as §1
`C[C@]12C[C@]34C[C@@H]1C[C@H](O2)[C@H]3[C@](C)(CCC(=O)Nc1c(O)ccc(C(=O)O)c1O)C(=O)C[C@@H]4SC(=O)c1ccccc1` had an MIC of 1 µg/mL (≈ 1.73 µM).

Regarding `CCS[C@H]1CC(=O)[C@@](C)(CCC(=O)Nc2c(O)ccc(C(=O)O)c2O)[C@@H]2[C@@H]3C[C@H]4C[C@]12C[C@]4(C)O3`, 1 µg/mL (≈ 1.99 µM) was the least that counted as inhibitory (MIC).

Take `C[C@]12C[C@]34C[C@@H]1C[C@H](O2)[C@H]3[C@](C)(CCC(=O)Nc1c(O)ccc(C(=O)O)c1O)C(=O)C[C@@H]4SC(=O)Cc1ccc(F)cc1`: the minimal inhibitory concentration (MIC) was found to be 1 µg/mL (≈ 1.63 µM).

The subject of the next data set is Staphylococcus aureus. The data set can be described thus: Antibacterial activity against methicillin-resistant Staphylococcus aureus isolate 7 incubated overnight by agar dilution method. The class given is functional.
Conditions: not given
In a few lines: as §1
The molecule `C[C@]12C[C@]34C[C@@H]1C[C@H](O2)[C@H]3[C@](C)(CCC(=O)Nc1c(O)ccc(C(=O)O)c1O)C(=O)C[C@@H]4SC(=O)c1ccccc1` displayed an MIC of 2 µg/mL (≈ 3.45 µM).

With `CCS[C@H]1CC(=O)[C@@](C)(CCC(=O)Nc2c(O)ccc(C(=O)O)c2O)[C@@H]2[C@@H]3C[C@H]4C[C@]12C[C@]4(C)O3`, it took 1 µg/mL (≈ 1.99 µM) to inhibit growth (MIC).

`C[C@]12C[C@]34C[C@@H]1C[C@H](O2)[C@H]3[C@](C)(CCC(=O)Nc1c(O)ccc(C(=O)O)c1O)C(=O)C[C@@H]4SC(=O)Cc1ccc(F)cc1` gave a minimum inhibitory concentration (MIC) of 4 µg/mL (≈ 6.54 µM).

Another data set relates to Staphylococcus aureus. The data set can be described thus: Antibacterial activity against methicillin-sensitive Staphylococcus aureus isolate 1 incubated overnight by agar dilution method. The class given is functional.
Conditions: not given
In a few lines:
as §1
In the case of `C[C@]12C[C@]34C[C@@H]1C[C@H](O2)[C@H]3[C@](C)(CCC(=O)Nc1c(O)ccc(C(=O)O)c1O)C(=O)C[C@@H]4SC(=O)c1ccccc1`, the MIC came to 1 µg/mL (≈ 1.73 µM).

For `CCS[C@H]1CC(=O)[C@@](C)(CCC(=O)Nc2c(O)ccc(C(=O)O)c2O)[C@@H]2[C@@H]3C[C@H]4C[C@]12C[C@]4(C)O3`, it took 0.5 µg/mL (≈ 0.993 µM) to inhibit growth (MIC).

`C[C@]12C[C@]34C[C@@H]1C[C@H](O2)[C@H]3[C@](C)(CCC(=O)Nc1c(O)ccc(C(=O)O)c1O)C(=O)C[C@@H]4SC(=O)Cc1ccc(F)cc1` had an MIC of 2 µg/mL (≈ 3.27 µM).

A further data set relates to Staphylococcus aureus. The data set can be described thus: Antibacterial activity against methicillin-resistant Staphylococcus aureus isolate 8 incubated overnight by agar dilution method.
Conditions: not given
The class given is functional. In a few lines: as §1
`C[C@]12C[C@]34C[C@@H]1C[C@H](O2)[C@H]3[C@](C)(CCC(=O)Nc1c(O)ccc(C(=O)O)c1O)C(=O)C[C@@H]4SC(=O)c1ccccc1` showed an MIC of 1 µg/mL (≈ 1.73 µM).

Molecule `CCS[C@H]1CC(=O)[C@@](C)(CCC(=O)Nc2c(O)ccc(C(=O)O)c2O)[C@@H]2[C@@H]3C[C@H]4C[C@]12C[C@]4(C)O3` had an MIC of 1 µg/mL (≈ 1.99 µM).

`C[C@]12C[C@]34C[C@@H]1C[C@H](O2)[C@H]3[C@](C)(CCC(=O)Nc1c(O)ccc(C(=O)O)c1O)C(=O)C[C@@H]4SC(=O)Cc1ccc(F)cc1`: the MIC amounted to 2 µg/mL (≈ 3.27 µM).

A further data set has as its system Staphylococcus aureus. The data set can be described thus: Antibacterial activity against methicillin-resistant Staphylococcus aureus isolate 6 incubated overnight by agar dilution method. The class given is functional.
Conditions: not given
The essentials: as §1
Molecule `C[C@]12C[C@]34C[C@@H]1C[C@H](O2)[C@H]3[C@](C)(CCC(=O)Nc1c(O)ccc(C(=O)O)c1O)C(=O)C[C@@H]4SC(=O)c1ccccc1` came in with an MIC of 1 µg/mL (≈ 1.73 µM).

On to `CCS[C@H]1CC(=O)[C@@](C)(CCC(=O)Nc2c(O)ccc(C(=O)O)c2O)[C@@H]2[C@@H]3C[C@H]4C[C@]12C[C@]4(C)O3`, for which the minimal inhibitory concentration (MIC) stood at 2 µg/mL (≈ 3.97 µM).

`C[C@]12C[C@]34C[C@@H]1C[C@H](O2)[C@H]3[C@](C)(CCC(=O)Nc1c(O)ccc(C(=O)O)c1O)C(=O)C[C@@H]4SC(=O)Cc1ccc(F)cc1`: it took 2 µg/mL (≈ 3.27 µM) to inhibit growth (MIC).

System in the next data set: not listed separately
The data set can be described thus: Stability of the compound in PBS at pH 7.1 at 0.1 mg/ml after 16 hrs by HPLC analysis. Conditions: buffer, pH 7.1, 16 h. The class given is physicochemical. The essentials:
as §2
With `C[C@]12C[C@]34C[C@@H]1C[C@H](O2)[C@H]3[C@](C)(CCC(=O)Nc1c(O)ccc(C(=O)O)c1O)C(=O)C[C@@H]4SC(=O)c1ccccc1`, the Stability entry is “Stable”.

`CCS[C@H]1CC(=O)[C@@](C)(CCC(=O)Nc2c(O)ccc(C(=O)O)c2O)[C@@H]2[C@@H]3C[C@H]4C[C@]12C[C@]4(C)O3`: the Stability entry was “Stable”.

The values above are taken from ChEMBL document CHEMBL4138284, “Biomimetic Stereoselective Sulfa-Michael Addition Leads to Platensimycin and Platencin Sulfur Analogues against Methicillin-Resistant Staphylococcus aureus” (J Nat Prod, 2018).
